Laboratory results reported in ChEMBL document CHEMBL4354797, “Novel Pyrazolo[4,3- d]pyrimidine as Potent and Orally Active Inducible Nitric Oxide Synthase (iNOS) Dimerization Inhibitor with Efficacy in Rheumatoid Arthritis Mouse Model” (J Med Chem, 2019).
Calls of active or inactive are those of the source. The rule behind the calls is not given here.

What was measured:
RAW264.7 [1] = assay: Antiinflammatory activity in mouse RAW264.7 cells assessed as inhibition of LPS-induced NO production at 10 uM preincubated for 1 hr followed by LPS addition and measured after 24 hrs by Griess reagent-based assay relative to control; type: functional
In short: (§1)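 RAW 264.7 cells pretreated with compound for 1 h, then LPS 1 µg/mL for 24 h. Single-point inhibition at 10 µM. IC50 by regression of inhibition over several concentrations. At least three independent experiments.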

[2] = target: T1, Nitric oxide synthase, inducible (Mus musculus, UniProt P29477); assay: Inhibition of iNOS in LPS-stimulated mouse RAW 264.7 cells preincubated for 1 hr followed by LPS-stimulation and measured after 6 hrs by fluorescence based assay
T1 sequence (P29477 whole entry): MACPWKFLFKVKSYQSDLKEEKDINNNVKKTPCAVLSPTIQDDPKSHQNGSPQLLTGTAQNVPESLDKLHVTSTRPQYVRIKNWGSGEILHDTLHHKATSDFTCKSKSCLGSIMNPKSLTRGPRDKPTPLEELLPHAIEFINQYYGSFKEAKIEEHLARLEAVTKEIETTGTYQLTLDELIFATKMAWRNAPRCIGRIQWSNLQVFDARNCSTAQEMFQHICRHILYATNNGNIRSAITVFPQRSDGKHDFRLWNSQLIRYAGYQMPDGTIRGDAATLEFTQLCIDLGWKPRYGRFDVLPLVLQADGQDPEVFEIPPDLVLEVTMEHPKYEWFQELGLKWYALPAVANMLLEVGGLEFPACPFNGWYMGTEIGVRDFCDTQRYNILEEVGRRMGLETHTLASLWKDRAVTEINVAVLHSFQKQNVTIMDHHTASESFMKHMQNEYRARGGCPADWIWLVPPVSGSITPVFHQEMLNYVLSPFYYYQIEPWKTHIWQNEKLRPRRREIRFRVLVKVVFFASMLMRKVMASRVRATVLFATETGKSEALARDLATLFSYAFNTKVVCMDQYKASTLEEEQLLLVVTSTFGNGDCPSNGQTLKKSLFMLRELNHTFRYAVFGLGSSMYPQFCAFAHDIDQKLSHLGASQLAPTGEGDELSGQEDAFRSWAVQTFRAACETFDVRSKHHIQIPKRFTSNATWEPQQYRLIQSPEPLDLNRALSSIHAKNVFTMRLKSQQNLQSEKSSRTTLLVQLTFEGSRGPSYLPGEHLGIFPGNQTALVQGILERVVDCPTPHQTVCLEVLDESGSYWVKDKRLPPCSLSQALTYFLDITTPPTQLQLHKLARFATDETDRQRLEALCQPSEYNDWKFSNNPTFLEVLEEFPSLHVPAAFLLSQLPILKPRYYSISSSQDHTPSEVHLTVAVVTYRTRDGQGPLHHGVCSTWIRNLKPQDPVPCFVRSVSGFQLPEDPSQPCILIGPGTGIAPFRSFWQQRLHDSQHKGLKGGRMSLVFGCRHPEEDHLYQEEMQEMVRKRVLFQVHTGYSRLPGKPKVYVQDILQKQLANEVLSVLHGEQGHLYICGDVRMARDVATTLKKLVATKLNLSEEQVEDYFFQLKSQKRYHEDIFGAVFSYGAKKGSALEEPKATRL
In short: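 Inhibition calculated relative to LPS-stimulated and unstimulated controls. IC50 obtained by regression of inhibition rates at several concentrations. Indomethacin served as positive control.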

RAW264.7 [3] = assay: Antiinflammatory activity in mouse RAW264.7 cells assessed as inhibition of LPS-induced NO production preincubated for 1 hr followed by LPS addition and measured after 24 hrs by Griess reagent-based assay; type: functional, cell-based; in short: as §1
RAW264.7 [4] = assay: Cytotoxicity against mouse RAW264.7 cells assessed as reduction in cell viability; type: cell-based
RAW264.7 [5] = assay: Cytotoxicity against LPS-induced mouse RAW264.7 cells assessed as reduction in cell viability; type: cell-based
Rattus norvegicus [6] = assay: Antiarthritic activity in Sprague-Dawley rat model of arthritis assessed as effect on CFA-induced synovial hyperplasia at 50 mg/kg, ig administered daily for 28 days starting from 14 days post-immunization and measured every 3 days by H and E staining based histopathological analysis; type: functional, organism-based
In short: (§2)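 Knee joints of adjuvant-arthritic rats were taken after intragastric dosing once daily, days 14–28 post-immunization (test agent 40 or 80 mg/kg; aspirin 50 mg/kg). Sections stained with H&E were scored by microscopy for synovial hyperplasia, inflammatory cell infiltration and bone/cartilage destruction, against normal and untreated arthritic rats.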

Rattus norvegicus [7] = assay: (§3) Antiarthritic activity in Sprague-Dawley rat model of arthritis assessed as inhibition of CFA-induced inflammatory cell infiltration at 50 mg/kg, ig administered daily for 28 days starting from 14 days post-immunization and measured every 3 days by H and E staining based histopathological analysis; type: functional, organism-based; in short: as §2
Rattus norvegicus [8] = assay: Antiarthritic activity in Sprague-Dawley rat model of arthritis assessed as inhibition of CFA-induced cartilage destruction at 50 mg/kg, ig administered daily for 28 days starting from 14 days post-immunization and measured every 3 days by H and E staining based histopathological analysis; type: functional, organism-based; in short: as §2
Rattus norvegicus [9] = assay: Antiinflammatory activity in CFA-induced Sprague-Dawley rat model of arthritis assessed as reduction in NO level in serum at 50 mg/kg, ig administered daily for 28 days starting from 14 days post-immunization; type: functional, organism-based
In short: (§4)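 Serum NO, TNF-α, IL-1β and IL-6 measured in adjuvant-arthritic rats given intragastric dosing once daily, days 14–28 after immunization (test agent 40 or 80 mg/kg; aspirin 50 mg/kg), compared with untreated arthritic and normal rats. n=5 per group, mean±s.d.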

Rattus norvegicus [10] = assay: Antiinflammatory activity in CFA-induced Sprague-Dawley rat model of arthritis assessed as reduction in TNF-alpha level in serum at 50 mg/kg, ig administered daily for 28 days starting from 14 days post-immunization; type: functional, organism-based; in short: as §4
Rattus norvegicus [11] = assay: Antiinflammatory activity in CFA-induced Sprague-Dawley rat model of arthritis assessed as reduction in IL-1beta level in serum at 50 mg/kg, ig administered daily for 28 days starting from 14 days post-immunization; type: functional, organism-based; in short: as §4
Rattus norvegicus [12] = assay: Antiinflammatory activity in CFA-induced Sprague-Dawley rat model of arthritis assessed as reduction in IL-6 level in serum at 50 mg/kg, ig administered daily for 28 days starting from 14 days post-immunization; type: functional, organism-based; in short: as §4
Rattus norvegicus [13] = assay: Antiarthritic activity in CFA-induced Sprague-Dawley rat arthritic model assessed as inhibition of hind paw swelling at 50 mg/kg, ig administered daily for 28 days starting from 14 days post-immunization and measured on day 30; type: functional, organism-based
In short: (§5)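 Rat adjuvant-induced arthritis. Test agent given intragastrically once daily from day 14 to 28 after adjuvant immunization (40 or 80 mg/kg). Aspirin 50 mg/kg intragastric was the positive control. Hind paw swelling and arthritis index measured every 3 days, with body weight tracked; day 30 also reported. n=5 per group, mean±s.d., Tukey's test.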

[14] = target: T2, Nitric oxide synthase, inducible (Mus musculus) (UniProt P29477); assay: Potency index, ratio of indomethacin IC50 to compound IC50 for inhibition of iNOS in LPS-stimulated mouse RAW264.7 cells; type: cell-based
T2 sequence (whole entry): T1 sequence (P29477 whole entry)

RAW264.7 [15] = assay: Inhibition of iNOS expression in LPS-induced mouse RAW264.7 cells at 1 to 4 uM preincubated for 1 hr followed by LPS-stimulation by Western blot analysis; type: functional, cell-based
In short: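 RAW 264.7 cells pretreated with the indicated compound concentrations for 1 h, then LPS 1 µg/mL for 24 h. iNOS protein assessed by Western blot on 8% SDS-PAGE, with β-actin as loading control. At least three independent experiments, each in duplicate.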

[16] = target: T2, Nitric oxide synthase, inducible (Mus musculus); assay: Inhibition of iNOS dimerization in LPS-induced mouse RAW264.7 cells at 1 to 4 uM preincubated for 1 hr followed by LPS-stimulation and measured after 24 hrs by immunoblot analysis; type: cell-based
Rattus norvegicus [17] = assay: Antiarthritic activity in CFA-induced Sprague-Dawley rat arthritic model assessed as inhibition of hind paw swelling at 40 mg/kg, ig administered daily for 28 days starting from 14 days post-immunization and measured on day 30; type: functional, organism-based; in short: as §5
[18] = Toxicity in Sprague-Dawley rat model of CFA-induced arthritis assessed as reduction in body weight loss at 40 to 80 mg/kg, ig administered daily for 28 days starting from 14 days post-immunization and measured on day 30; type: organism-based; conditions: in vivo, po; in short: as §5
Rattus norvegicus [19] = assay: Antiarthritic activity in Sprague-Dawley rat model of arthritis assessed as decrease in CFA-induced synovial hyperplasia at 40 and 80 mg/kg, ig administered daily for 28 days starting from 14 days post-immunization and measured every 3 days by H and E staining based histopathological analysis; type: functional, organism-based; in short: as §2
Rattus norvegicus [20] = assay: as §3, with “40 and 80” for “50”; type: functional, organism-based; in short: as §2
Rattus norvegicus [21] = assay: Antiarthritic activity in Sprague-Dawley rat model of arthritis assessed as inhibition of CFA-induced cartilage destruction at 80 mg/kg, ig administered daily for 28 days starting from 14 days post-immunization and measured every 3 days by H and E staining based histopathological analysis; type: functional, organism-based; in short: as §2
Rattus norvegicus [22] = assay: Antiinflammatory activity in ig dosed CFA-induced Sprague-Dawley rat model of arthritis assessed as reduction in NO level in serum administered daily for 28 days starting from 14 days post-immunization; type: functional, organism-based; in short: as §4
Rattus norvegicus [23] = assay: Antiinflammatory activity in ig dosed CFA-induced Sprague-Dawley rat model of arthritis assessed as reduction in TNF-alpha level in serum administered daily for 28 days starting from 14 days post-immunization; type: functional, organism-based; in short: as §4
Rattus norvegicus [24] = assay: Antiinflammatory activity in ig dosed CFA-induced Sprague-Dawley rat model of arthritis assessed as reduction in IL-1beta level in serum administered daily for 28 days starting from 14 days post-immunization; type: functional, organism-based; in short: as §4
Rattus norvegicus [25] = assay: Antiinflammatory activity in ig dosed CFA-induced Sprague-Dawley rat model of arthritis assessed as reduction in IL-6 level in serum administered daily for 28 days starting from 14 days post-immunization; type: functional, organism-based; in short: as §4
[26] = Mus musculus, RAW264.7, read-out: IC50

IC50 ([2]; read-out: IC50) [µM]	IC50 (RAW264.7 [3]; [26]) [µM]	Compound	inhibition at 10 µM (RAW264.7 [1]) [%]	IC50 (RAW264.7 [4]) [µM]	IC50 (RAW264.7 [5]) [µM]	other results
8.46	12.2	CCCc1nn(C)c2c(NC(C)C)nc(/C=C/c3ccccc3)nc12	53.9	> 50	> 50	
7.26	10.8	CCCc1nn(C)c2c(NC(C)C)nc(-c3cc(OC)c(OC)c(OC)c3)nc12	51.9	> 50	> 50	
1.12	3.17	CCCc1nn(C)c2c(NC(C)C)nc(/C=C/c3cc(OC)c(OC)c(OC)c3)nc12	90.4	> 50	> 50	Ratio IC50 [14]: 22; inhibition (RAW264.7 [15]): inactive; inhibition [16]: Active; inhibition (Rattus norvegicus [17]): Active; Activity [18]: Non-Toxic; Activity (Rattus norvegicus [19]): Active; Activity (Rattus norvegicus [20]): Active; Activity (Rattus norvegicus [21]): Active; Activity (Rattus norvegicus [22]): Dose-dependent effect; Activity (Rattus norvegicus [23]): Dose-dependent effect; Activity (Rattus norvegicus [24]): Dose-dependent effect; Activity (Rattus norvegicus [25]): Dose-dependent effect
5.23	13.7	CCCc1nn(C)c2c(N3CCC(O)CC3)nc(/C=C/c3cc(OC)c(OC)c(OC)c3)nc12	45.3	> 50	> 50	

The next lines start with the compound.

Compound	IC50 ([2]; read-out: IC50) [µM]	IC50 (RAW264.7 [3]; [26]) [µM]	inhibition at 10 µM (RAW264.7 [1]) [%]	IC50 (RAW264.7 [4]) [µM]	IC50 (RAW264.7 [5]) [µM]	other results
COc1ccc2c(c1)c(CC(=O)O)c(C)n2C(=O)c1ccc(Cl)cc1 [INDOMETHACIN]	24.9		59.2	> 50	> 50	
CCCc1nn(C)c2c(Nc3ccccc3)nc(/C=C/c3ccccc3)nc12			4.9	> 50	> 50	IC50 [2]: Not Active; IC50 (RAW264.7 [3]; raw264.7): Not Active
CC(=O)Oc1ccccc1C(=O)O						Activity (Rattus norvegicus [6]): Active; Activity (Rattus norvegicus [7]): Active; Activity (Rattus norvegicus [8]): Active; Activity (Rattus norvegicus [9]): Active; Activity (Rattus norvegicus [10]): Active; Activity (Rattus norvegicus [11]): Active; Activity (Rattus norvegicus [12]): Active; Activity (Rattus norvegicus [13]): Active
CCCc1nn(C)c2c(NCC(C)C)nc(/C=C/c3ccccc3)nc12	5.31	22.1	33.3	> 50	> 50	
CCCc1nn(C)c2c(NCc3ccc(Cl)cc3)nc(/C=C/c3ccco3)nc12	4.25	9.26	56.4	> 50	> 50	
CCCc1nn(C)c2c(Nc3ccc(C(=O)O)cc3)nc(-c3cc(OC)c(OC)c(OC)c3)nc12	10.2	15.8	44.9	> 50	> 50	
CCCc1nn(C)c2c(NCCc3ccc(Cl)cc3)nc(/C=C/c3ccco3)nc12	2.6	6.04	79.2	> 50	> 50	
CCCc1nn(C)c2c(N3CCCC3)nc(-c3cc(OC)c(OC)c(OC)c3)nc12			3.1	> 50	> 50	IC50 [2]: Not Active; IC50 (RAW264.7 [3]; raw264.7): Not Active
